In brackets after ≈: the same amount, converted by molar mass.
Experiments:
[1] = Half life in mouse at 2 umol/kg, po administered using cassette dosing; assay type: ADME, organism-based; settings: in vivo
In short: (§1)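 Mouse PK by cassette dosing. The combined compounds were given orally at 2 μmol/kg and intravenously at 1 μmol/kg. PK parameters were derived from the plasma profiles.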

[2] = Unbound clearance in mouse at 2 umol/kg, po and 1 umol/kg, iv administered using cassette dosing; assay type: ADME, organism-based; settings: in vivo; in short: as §1
[3] = Apparent permeability across basolateral to apical side in human Caco2 cells; assay type: ADME, cell-based; settings: Caco-2
In short: (§2)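 Bidirectional permeability was measured in the apical-to-basolateral and basolateral-to-apical directions.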

[4] = AUC in mouse at 2 umol/kg, po administered using cassette dosing; assay type: ADME, organism-based; settings: in vivo; in short: as §1
[5] = Bioavailability in mouse at 2 umol/kg, po and 1 umol/kg, iv administered using cassette dosing; assay type: ADME, organism-based; settings: in vivo; in short: as §1
[6] = Half life in mouse at 1 umol/kg, iv administered using cassette dosing; assay type: ADME, organism-based; settings: in vivo; in short: as §1
[7] = Apparent permeability across apical to basolateral side in human Caco2 cells; assay type: ADME, cell-based; settings: Caco-2; in short: as §2
[8] = Protein binding in human plasma; assay type: ADME, cell-free; settings: read-out: PPB (converted)
In short: (§3)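 Plasma protein binding was determined in human or mouse plasma.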

[9] = Clearance in mouse at 2 umol/kg, po and 1 umol/kg, iv administered using cassette dosing; assay type: ADME, organism-based; settings: in vivo; in short: as §1
[10] = Metabolic stability in human liver microsomes assessed as intrinsic clearance; assay type: ADME, Microsome
[11] = Metabolic stability in mouse liver microsomes assessed as intrinsic clearance; assay type: ADME, Microsome
[12] = Protein binding in mouse plasma; assay type: ADME, cell-free; settings: read-out: PPB (converted); in short: as §3
[13] = Volume of distribution at steady state in mouse at 2 umol/kg, po and 1 umol/kg, iv administered using cassette dosing; assay type: ADME, organism-based; settings: in vivo, read-out: Vdss; in short: as §1
[14] = Solubility of compound in aqueous medium at pH 6.8; assay type: physicochemical
In short: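 Solubility was measured in the second fluid of the Japanese Pharmacopoeia Disintegration Test (pH 6.8).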

[15] = Drug metabolism in human hepatocytes assessed as central triazolo-pyridine core derived metabolic soft spot formation by mass spectrometry; assay type: ADME, cell-based, Hepatocyte
[16] = Drug metabolism in human hepatocytes assessed as cyclopentyl derived oxidative adduct formation by mass spectrometry; assay type: ADME, cell-based, Hepatocyte

Question: What does the source list for `Cc1ccc(C(=O)Nc2cc(F)cc(CN3CCN(C(=O)C4CCCC4)[C@@H](C)C3)c2C)cn1`?
Answer: half-life [1]: 0.7 h; CL free [2]: 767 mL/min/kg; Papp B→A [3]: 55 ×10⁻⁶ cm/s; AUC [4]: 0.49 µM·h; bioavailability [5]: 48%; half-life [6]: 0.7 h; Papp A→B [7]: 40 ×10⁻⁶ cm/s; fraction unbound [8]: 0.003; clearance [9]: 33.3 mL/min/kg; CLH [10]: 88 µL/min/mg; CLH [11]: 110 µL/min/mg; fraction unbound [12]: 0.043; Vd [13]: 1.6 L/kg; solubility [14]: 71 µM (≈ 32.1 µg/mL)

Question: Which CLH [10] does the source give for `Cc1ccc(C(=O)Nc2cn3ncnc3c(CN3CCN(C(=O)C4CCC(F)(F)C4)[C@@H](C)C3)c2C)cn1` (stereo partly specified) here?
Answer: The CLH was < 10 µL/min/mg.

Question: Which CLH [10] does the source give for `Cc1ccc(C(=O)Nc2cn3ncnc3c(CN3CCN(C(=O)c4ccccc4)[C@@H](C)C3)c2C)cn1` here?
Answer: The CLH was 21 µL/min/mg.

Question: With `Cc1ccc(C(=O)Nc2cn3ncnc3c(CN3CCN(C(=O)C(C)C)[C@@H](C)C3)c2C)cn1` as the compound, how does the CLH [10] read?
Answer: Its CLH is 240 µL/min/mg.

Question: Which half-life [1] does the source give for `Cc1ccc(C(=O)Nc2cn3ncnc3c(O[C@H]3CCN(C(=O)CC(C(F)(F)F)C(F)(F)F)[C@@H](C)C3)c2C)cn1` here?
Answer: Its half-life is 3.6 h.

Question: What about the CL free [2] of the same compound?
Answer: Its CL free is 18.3 mL/min/kg.

Question: And the Papp B→A [3]?
Answer: The Papp B→A was 51 ×10⁻⁶ cm/s.

Question: And the AUC [4]?
Answer: The AUC was 15 µM·h.

Question: And the bioavailability [5]?
Answer: Its bioavailability is 120%.

Question: What about the half-life [6] of the same compound?
Answer: Its half-life is 3.9 h.

Question: What about the Papp A→B [7] of the same compound?
Answer: The Papp A→B was 31 ×10⁻⁶ cm/s.

Question: And the fraction unbound [8]?
Answer: Its fraction unbound is 0.082.

Question: And the clearance [9]?
Answer: Its clearance is 2.5 mL/min/kg.

Question: What about the CLH [10] of the same compound?
Answer: Its CLH is 10 µL/min/mg.

Question: And the CLH [11]?
Answer: The CLH was 30 µL/min/mg.

Question: What about the fraction unbound [12] of the same compound?
Answer: The fraction unbound was 0.135.

Question: What about the Vd [13] of the same compound?
Answer: Its Vd is 0.8 L/kg.

Question: And the solubility [14]?
Answer: The solubility was 170 µM (≈ 97.3 µg/mL).

Question: Which CLH [10] does the source give for `Cc1ccc(C(=O)Nc2cn3ncnc3c(CN3CCN(C(=O)C4CCOCC4)[C@@H](C)C3)c2C)cn1` here?
Answer: Its CLH is < 10 µL/min/mg.

Question: With `Cc1ccc(C(=O)Nc2cn3ncnc3c(CN3CCN(C(=O)CCC(F)(F)F)[C@@H](C)C3)c2C)cn1` as the compound, how does the CLH [10] read?
Answer: The CLH was < 10 µL/min/mg.

Question: With `Cc1ccc(C(=O)Nc2cn3ncnc3c(O[C@@H]3CCN(C(=O)CC(C(F)(F)F)C(F)(F)F)[C@@H](C)C3)c2C)cn1` as the compound, how does the CLH [10] read?
Answer: The CLH was 28 µL/min/mg.

Question: With `Cc1ccc(C(=O)Nc2cn3ncnc3c(CN3CCN(C(=O)CC(C)C)[C@@H](C)C3)c2C)cn1` as the compound, how does the CLH [10] read?
Answer: Its CLH is 20 µL/min/mg.

Question: Which CLH [10] does the source give for `Cc1ccc(C(=O)Nc2cc3nncn3c(CN3CCN(C(=O)C4CCCC4)[C@@H](C)C3)c2C)cn1` here?
Answer: The CLH was 59 µL/min/mg.

Question: With `Cc1ccc(C(=O)Nc2cn3ncnc3c(CN3CCN(C(=O)CC(C(F)(F)F)C(F)(F)F)[C@@H](C)C3)c2C)cn1` as the compound, how does the half-life [1] read?
Answer: The half-life was 1.1 h.

Question: What about the CL free [2] of the same compound?
Answer: The CL free was 75 mL/min/kg.

Question: And the Papp B→A [3]?
Answer: The Papp B→A was 36 ×10⁻⁶ cm/s.

Question: What about the AUC [4] of the same compound?
Answer: Its AUC is 2.3 µM·h.

Question: And the bioavailability [5]?
Answer: The bioavailability was 110%.

Question: And the half-life [6]?
Answer: Its half-life is 1 h.

Question: And the Papp A→B [7]?
Answer: The Papp A→B was 9.6 ×10⁻⁶ cm/s.

Question: And the fraction unbound [8]?
Answer: Its fraction unbound is 0.139.

Question: What about the clearance [9] of the same compound?
Answer: The clearance was 18.3 mL/min/kg.

Question: And the CLH [10]?
Answer: The CLH was < 10 µL/min/mg.

Question: And the CLH [11]?
Answer: Its CLH is < 10 µL/min/mg.

Question: And the fraction unbound [12]?
Answer: The fraction unbound was 0.233.

Question: And the Vd [13]?
Answer: The Vd was 1.1 L/kg.

Question: And the solubility [14]?
Answer: The solubility was 200 µM (≈ 114 µg/mL).

Question: Which half-life [1] does the source give for `Cc1ccc(C(=O)Nc2cn3ncnc3c(CN3CCN(C(=O)C4CCCC4)[C@@H](C)C3)c2C)cn1` here?
Answer: The half-life was 1.2 h.

Question: And the Drug metabolism [15]?
Answer: Its Drug metabolism is “Metabolite_Notdetected”.

Question: What about the CL free [2] of the same compound?
Answer: The CL free was 88.3 mL/min/kg.

Question: What about the Papp B→A [3] of the same compound?
Answer: The Papp B→A was 46 ×10⁻⁶ cm/s.

Question: What about the AUC [4] of the same compound?
Answer: Its AUC is 0.84 µM·h.

Question: And the bioavailability [5]?
Answer: The bioavailability was 47%.

Question: What about the half-life [6] of the same compound?
Answer: The half-life was 1.4 h.

Question: What about the Papp A→B [7] of the same compound?
Answer: The Papp A→B was 2.5 ×10⁻⁶ cm/s.

Question: What about the fraction unbound [8] of the same compound?
Answer: Its fraction unbound is 0.227.

Question: And the Drug metabolism [16]?
Answer: Its Drug metabolism is “Metabolite_Detected”.

Question: What about the clearance [9] of the same compound?
Answer: Its clearance is 18.3 mL/min/kg.

Question: What about the CLH [10] of the same compound?
Answer: Its CLH is 32 µL/min/mg.

Question: And the CLH [11]?
Answer: The CLH was 11 µL/min/mg.

Question: And the fraction unbound [12]?
Answer: The fraction unbound was 0.212.

Question: And the Vd [13]?
Answer: The Vd was 0.77 L/kg.

Question: What about the solubility [14] of the same compound?
Answer: The solubility was 190 µM (≈ 90.4 µg/mL).

— ChEMBL document CHEMBL4342512, “Discovery of [1,2,4]Triazolo[1,5-a]pyridine Derivatives as Potent and Orally Bioavailable RORγt Inverse Agonists” (ACS Med Chem Lett, 2020)
